One assay deals with Candida albicans. Kind of assay: Antifungal activity against Candida albicans ATCC 76615 after 48 hrs by disc diffusion method. The conditions noted are these: ATCC 76615, 48 h. In kind it is functional. The procedure, abridged: (§1)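 Disc diffusion on modified Sabouraud-chloramphenicol agar (1% peptone, 2% glucose, […]), compounds as sterile-water stocks; fluconazole and polyoxin B positive controls; MIC (mg/L) recorded after 48 h at 37 °C.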
A general note: Agar diffusion results depend on both activity and mobility in agar.

Another assay has as its system Cryptococcus neoformans. The assay can be described thus: Antifungal activity against Cryptococcus neoformans after 48 hrs by disc diffusion method. Type of assay: functional. The procedure, abridged: as §1
The next assay concerns Aspergillus flavus. The assay can be described thus: Antifungal activity against Aspergillus flavus after 48 hrs by disc diffusion method. In kind it is functional. In short, it runs like this:
as §1

In assay [1] the test system is Staphylococcus aureus. Kind of assay: Antibacterial activity against Staphylococcus aureus ATCC 25923 after overnight incubation by disc diffusion method. In kind it is functional. The procedure, abridged: (§2)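 Agar disc diffusion on beef extract–peptone medium (1% peptone, 0.3% beef extract, 0.5% NaCl, […]), compounds dissolved in sterile water; streptomycin sulfate positive control; plates incubated overnight at 37 °C, then MIC recorded (mg/L).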

A further assay has as its system Bacillus spizizenii. Kind of assay: Antibacterial activity against Bacillus subtilis ATCC 6633 after overnight incubation by disc diffusion method. In kind it is functional. In short, it runs like this:
as §2

Assay [2] deals with Staphylococcus aureus. Kind of assay: Antibacterial activity against methicillin-resistant Staphylococcus aureus N315 after overnight incubation by disc diffusion method. Type of assay: functional. In short, it runs like this:
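Disc diffusion on beef extract-peptone agar (1% peptone, 0.3% beef extract, 0.5% NaCl, […]); compounds dissolved in sterile water; streptomycin sulfate positive control; plates incubated overnight at 37 °C, then MIC (mg/L) recorded.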

A further assay deals with Bacillus. Kind of assay: Antibacterial activity against Bacillus proteus after overnight incubation by disc diffusion method. In kind it is functional. In short, it runs like this:
as §2

The next assay concerns Escherichia coli. The assay can be described thus: Antibacterial activity against Escherichia coli JM 109 after overnight incubation by disc diffusion method. Type of assay: functional. The procedure, abridged: as §2
The subject of another assay is Pseudomonas aeruginosa. Kind of assay: Antibacterial activity against Pseudomonas aeruginosa CR56 after overnight incubation by disc diffusion method. In kind it is functional. The procedure, abridged:
as §2

The nature of assay [3]: Inhibition of Saccharomyces cerevisiae CGMCC 2.145 chitin synthase assessed as UDP-GlcNAc conversion to chitin after 45 mins by ELISA. The procedure, abridged: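 Enzyme prepared from S. cerevisiae cells sonicated at 4 °C in 50 mM Tris–HCl pH 7.0 with protease inhibitors and PMSF; 55,000 g membrane pellet used. Wells hold UDP-GlcNAc plus 320 mM GlcNAc, compound in Tris buffer (final DMSO below 3%), 45 min at 37 °C. Chitin detected with HRP–wheat germ agglutinin, TMB read at 450 nm against a chitin standard curve; IC50 derived.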
(In an ELISA, binding on a coated surface is turned into a signal by an enzyme label.)

Data on nine molecules can be found in ChEMBL document CHEMBL3286331, “Design, synthesis and evaluation of novel quinazoline-2,4-dione derivatives as chitin synthase inhibitors and antifungal agents” (Bioorg Med Chem, 2014).

As to `CCCN(CCC)C(=O)CN(C)CC(O)Cn1c(=O)c2ccccc2n(C)c1=O.Cl` (stereo not given), the MIC – broadly, the lowest concentration found to suppress growth – with Candida albicans is above 512 µg/mL; with Cryptococcus neoformans, 16 µg/mL; in the assay with Aspergillus flavus, 32 µg/mL; with Staphylococcus aureus [1], at least 512 µg/mL; against Bacillus spizizenii it was at least 512 µg/mL; in the assay with Staphylococcus aureus [2], at least 512 µg/mL. The MIC against Bacillus, with Escherichia coli and against Pseudomonas aeruginosa was at least 512 µg/mL throughout. Besides, the IC50 (as a rule, the concentration that inhibits the measured activity by half) in assay [3] is 390 µM.

Regarding `COc1ccc(NC(=O)CN(C)CC(O)Cn2c(=O)c3ccccc3n(C)c2=O)cc1.Cl` (stereo not given), the MIC with Candida albicans was 16 µg/mL; against Cryptococcus neoformans, 128 µg/mL; in the assay on Aspergillus flavus, 16 µg/mL; in the assay on Staphylococcus aureus [1] it was at least 512 µg/mL; in the assay on Bacillus spizizenii, at least 512 µg/mL; in the assay on Staphylococcus aureus [2], at least 512 µg/mL. The MIC with Bacillus, against Escherichia coli and against Pseudomonas aeruginosa was at least 512 µg/mL throughout. For the same molecule, the IC50 in [3] came out at 180 µM.

`CN(CC(=O)NCc1ccccc1)CC(O)Cn1c(=O)c2ccccc2n(C)c1=O.Cl` (stereo not given): the MIC against Candida albicans is 32 µg/mL; against Cryptococcus neoformans, 64 µg/mL; against Aspergillus flavus, 32 µg/mL; against Staphylococcus aureus [1] it was at least 512 µg/mL; in the assay with Bacillus spizizenii, at least 512 µg/mL; in the assay with Staphylococcus aureus [2] it was at least 512 µg/mL. In addition, the MIC in the assay with Bacillus, in the assay with Escherichia coli and with Pseudomonas aeruginosa was at least 512 µg/mL each time. The IC50 in [3] is 130 µM.

As to `Cc1ccc(NC(=O)CN(C)CC(O)Cn2c(=O)c3ccccc3n(C)c2=O)cc1.Cl` (stereo not given), the MIC against Candida albicans is 32 µg/mL; against Cryptococcus neoformans, 2 µg/mL; in the assay on Aspergillus flavus, 32 µg/mL; in the assay on Staphylococcus aureus [1], at least 512 µg/mL; against Bacillus spizizenii, at least 512 µg/mL; in the assay with Staphylococcus aureus [2], at least 512 µg/mL. Further, the MIC with Bacillus, in the assay with Escherichia coli and in the assay on Pseudomonas aeruginosa was at least 512 µg/mL throughout. Further, in assay [3], the IC50 was found to be 80 µM.

With `CN(CC(=O)Nc1ccccc1Cl)CC(O)Cn1c(=O)c2ccccc2n(C)c1=O.Cl` (stereo not given), the MIC is 64 µg/mL against Candida albicans; 2 µg/mL against Cryptococcus neoformans; 32 µg/mL against Aspergillus flavus; at least 512 µg/mL with Staphylococcus aureus [1]; at least 512 µg/mL with Bacillus spizizenii; at least 512 µg/mL in the assay on Staphylococcus aureus [2]. The MIC in the assay with Bacillus, against Escherichia coli and against Pseudomonas aeruginosa was at least 512 µg/mL each time. For the same molecule, the IC50 in assay [3] came out at 260 µM.

With `CN(CC(=O)Nc1ccc(Cl)cc1)CC(O)Cn1c(=O)c2ccccc2n(C)c1=O.Cl` (stereo not given), the MIC in the assay with Candida albicans is 16 µg/mL; with Cryptococcus neoformans it was 2 µg/mL; against Aspergillus flavus it was 128 µg/mL; with Staphylococcus aureus [1], at least 512 µg/mL; with Bacillus spizizenii, at least 512 µg/mL; against Staphylococcus aureus [2] it was at least 512 µg/mL. The MIC against Bacillus, in the assay on Escherichia coli and against Pseudomonas aeruginosa was at least 512 µg/mL in each case. Moreover, in assay [3], the IC50 was 160 µM.

Turning to `CN(CC(=O)Nc1ccc(C(F)(F)F)cc1)CC(O)Cn1c(=O)c2ccccc2n(C)c1=O.Cl` (stereo not given), the MIC was 32 µg/mL in the assay on Candida albicans; 32 µg/mL against Cryptococcus neoformans; 8 µg/mL in the assay on Aspergillus flavus; at least 512 µg/mL against Staphylococcus aureus [1]; at least 512 µg/mL with Bacillus spizizenii; at least 512 µg/mL in the assay with Staphylococcus aureus [2]. Besides, the MIC in the assay with Bacillus, in the assay on Escherichia coli and in the assay on Pseudomonas aeruginosa was at least 512 µg/mL each time. Further, the IC50 in [3] came out at 110 µM.

In the case of `CN(CC(=O)Nc1ccccc1[N+](=O)[O-])CC(O)Cn1c(=O)c2ccccc2n(C)c1=O.Cl` (stereo not given), the MIC in the assay on Candida albicans was above 512 µg/mL; against Cryptococcus neoformans it was 32 µg/mL; in the assay with Aspergillus flavus it was 64 µg/mL; against Staphylococcus aureus [1] it was at least 512 µg/mL; in the assay with Bacillus spizizenii it was at least 512 µg/mL; with Staphylococcus aureus [2], at least 512 µg/mL. The MIC in the assay on Bacillus, with Escherichia coli and against Pseudomonas aeruginosa was at least 512 µg/mL throughout. Moreover, in assay [3], the IC50 was 210 µM.

As to `CN(CC(=O)NCc1ccc(Cl)cc1)CC(O)Cn1c(=O)c2ccccc2n(C)c1=O.Cl` (stereo not given), the minimum inhibitory concentration (MIC) against Candida albicans was 32 µg/mL; against Cryptococcus neoformans it was 64 µg/mL; in the assay with Aspergillus flavus, 64 µg/mL; in the assay on Staphylococcus aureus [1], at least 512 µg/mL; with Bacillus spizizenii, at least 512 µg/mL; against Staphylococcus aureus [2], at least 512 µg/mL. For the same molecule, the MIC against Bacillus, against Escherichia coli and against Pseudomonas aeruginosa was at least 512 µg/mL throughout. Further, in assay [3], the IC50 was above 750 µM.
